Legend:
[1] = target: T1, Amine oxidase [flavin-containing] A (Rattus norvegicus, UniProt P21396); experiment: In vitro inhibitory concentration against Monoamine oxidase A of rat brain homogenates; value ranges from 100-340; assay type: tissue-based
T1 sequence (P21396 whole entry): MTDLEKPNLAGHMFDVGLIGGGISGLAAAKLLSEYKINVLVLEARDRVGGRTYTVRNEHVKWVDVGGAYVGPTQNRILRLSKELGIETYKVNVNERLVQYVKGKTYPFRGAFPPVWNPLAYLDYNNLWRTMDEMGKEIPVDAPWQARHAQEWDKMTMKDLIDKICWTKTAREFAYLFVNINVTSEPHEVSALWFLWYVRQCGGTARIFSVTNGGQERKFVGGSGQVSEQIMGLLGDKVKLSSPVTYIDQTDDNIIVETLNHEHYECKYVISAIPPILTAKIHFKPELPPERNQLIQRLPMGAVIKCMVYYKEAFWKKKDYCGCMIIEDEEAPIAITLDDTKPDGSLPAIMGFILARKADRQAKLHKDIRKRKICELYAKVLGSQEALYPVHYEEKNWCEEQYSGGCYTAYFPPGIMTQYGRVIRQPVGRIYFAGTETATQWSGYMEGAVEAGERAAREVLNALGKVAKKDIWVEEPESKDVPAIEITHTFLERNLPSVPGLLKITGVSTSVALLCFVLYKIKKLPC

Butyrylcholinesterase [2] = target: T2, Butyrylcholinesterase (Equus caballus, UniProt Q9N1N9); experiment: In vitro inhibitory concentration against Butyrylcholinesterase of horse serum; value ranges from 1.38-1.65
T2 sequence (Q9N1N9 whole entry): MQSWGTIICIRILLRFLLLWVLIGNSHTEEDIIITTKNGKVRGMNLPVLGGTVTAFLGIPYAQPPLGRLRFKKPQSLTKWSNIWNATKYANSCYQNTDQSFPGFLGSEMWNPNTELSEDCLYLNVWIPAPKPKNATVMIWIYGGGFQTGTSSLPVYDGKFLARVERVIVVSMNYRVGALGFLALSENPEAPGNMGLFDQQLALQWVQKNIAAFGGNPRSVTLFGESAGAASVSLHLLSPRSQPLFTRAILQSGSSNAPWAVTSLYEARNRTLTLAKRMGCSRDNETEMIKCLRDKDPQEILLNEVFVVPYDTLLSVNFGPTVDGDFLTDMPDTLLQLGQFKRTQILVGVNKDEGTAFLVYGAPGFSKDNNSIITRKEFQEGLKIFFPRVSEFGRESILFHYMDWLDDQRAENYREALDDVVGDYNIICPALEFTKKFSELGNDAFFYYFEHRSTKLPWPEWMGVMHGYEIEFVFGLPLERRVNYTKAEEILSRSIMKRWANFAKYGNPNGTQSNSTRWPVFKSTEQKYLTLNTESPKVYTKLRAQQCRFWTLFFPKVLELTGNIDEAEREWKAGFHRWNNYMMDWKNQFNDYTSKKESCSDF
Method in brief: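 Ellman assay followed, with 200 µM butyrylthiocholine as substrate. Runs were in triplicate with four-point dose-response curves. IC50 and fiducial limits came from log concentration versus % inhibition.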

[3] = target: T3, Amine oxidase [flavin-containing] B (Rattus norvegicus, UniProt P19643); experiment: In vitro inhibitory concentration against Monoamine oxidase B of rat brain homogenates; value ranges from 0.07-0.59; assay type: tissue-based
T3 sequence (P19643 whole entry): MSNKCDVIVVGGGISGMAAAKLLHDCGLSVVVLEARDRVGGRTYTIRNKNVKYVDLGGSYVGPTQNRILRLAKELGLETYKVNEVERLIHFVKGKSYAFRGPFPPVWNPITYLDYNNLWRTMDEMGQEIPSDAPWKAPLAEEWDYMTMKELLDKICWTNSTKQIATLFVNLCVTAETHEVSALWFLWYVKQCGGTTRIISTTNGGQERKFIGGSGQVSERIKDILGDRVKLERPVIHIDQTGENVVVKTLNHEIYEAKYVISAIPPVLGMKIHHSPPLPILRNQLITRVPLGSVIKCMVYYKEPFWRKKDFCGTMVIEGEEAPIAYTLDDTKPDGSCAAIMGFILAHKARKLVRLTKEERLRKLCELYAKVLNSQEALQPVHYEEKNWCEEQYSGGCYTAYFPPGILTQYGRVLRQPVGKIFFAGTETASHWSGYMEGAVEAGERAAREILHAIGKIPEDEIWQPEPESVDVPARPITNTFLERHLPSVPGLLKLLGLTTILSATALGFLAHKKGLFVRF
Method in brief: (§1)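 Rat brain homogenate (in 0.3 M sucrose) as enzyme source; compounds diluted 10⁻²M to 10⁻⁹M in 0.05 M phosphate buffer with 0.15 μM clorgyline; preincubated 60 min at 37 °C, then 10 μM ¹⁴C-phenylethylamine added for 20 min more; stopped with citric acid; metabolites extracted into toluene/ethyl acetate, scintillation counted; activity as % of control, tranylcypromine blank.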

Acetylcholinesterase [4] = target: T4, Acetylcholinesterase (Homo sapiens, UniProt P22303); experiment: In vitro inhibitory concentration against purified Acetylcholinesterase of human erythrocytes; value ranges from 91.8-732
T4 sequence (P22303 whole entry): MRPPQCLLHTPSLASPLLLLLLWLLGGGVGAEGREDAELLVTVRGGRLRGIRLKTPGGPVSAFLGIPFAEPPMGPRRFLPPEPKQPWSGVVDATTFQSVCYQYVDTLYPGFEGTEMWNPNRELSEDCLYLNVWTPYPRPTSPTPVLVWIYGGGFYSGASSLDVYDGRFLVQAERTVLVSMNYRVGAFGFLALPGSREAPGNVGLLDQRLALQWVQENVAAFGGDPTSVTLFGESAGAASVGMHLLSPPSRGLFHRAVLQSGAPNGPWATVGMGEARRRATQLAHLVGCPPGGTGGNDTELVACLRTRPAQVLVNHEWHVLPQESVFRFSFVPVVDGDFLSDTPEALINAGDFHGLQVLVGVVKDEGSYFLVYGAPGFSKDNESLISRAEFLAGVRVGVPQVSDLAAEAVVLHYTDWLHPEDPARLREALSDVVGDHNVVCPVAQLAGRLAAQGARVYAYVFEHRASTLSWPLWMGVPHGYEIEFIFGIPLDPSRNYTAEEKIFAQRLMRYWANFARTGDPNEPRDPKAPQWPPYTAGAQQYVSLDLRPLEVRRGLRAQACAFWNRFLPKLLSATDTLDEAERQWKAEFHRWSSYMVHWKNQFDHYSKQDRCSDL

[5] = target: T3, Amine oxidase [flavin-containing] B; experiment: In vitro inhibitory concentration against Monoamine oxidase B of rat brain homogenates; value ranges from 150-360; assay type: tissue-based
[6] = target: T1, Amine oxidase [flavin-containing] A; experiment: In vitro inhibitory concentration against Monoamine oxidase A of rat brain homogenates; value ranges from 600-1100; assay type: tissue-based
Acetylcholinesterase [7] = target: T4, Acetylcholinesterase; experiment: In vitro inhibitory concentration against purified Acetylcholinesterase of human erythrocytes
Acetylcholinesterase [8] = target: T4, Acetylcholinesterase; experiment: In vitro inhibitory concentration against purified Acetylcholinesterase of human erythrocytes; value ranges from 22.2-56.8
[9] = target: T3, Amine oxidase [flavin-containing] B; experiment: In vitro inhibitory concentration against Monoamine oxidase B of rat brain homogenates; assay type: tissue-based
[10] = target: T1, Amine oxidase [flavin-containing] A; experiment: In vitro inhibitory concentration against Monoamine oxidase A of rat brain homogenates; value ranges from 100-310; assay type: tissue-based
[11] = target: T1, Amine oxidase [flavin-containing] A; experiment: In vitro inhibitory concentration against Monoamine oxidase A of rat brain homogenates; value ranges from 11-38; assay type: tissue-based
Acetylcholinesterase [12] = target: T4, Acetylcholinesterase
[13] = target: T3, Amine oxidase [flavin-containing] B; experiment: In vitro inhibitory concentration against Monoamine oxidase B of rat brain homogenates; value ranges from 0.19-0.26; assay type: tissue-based; method in brief: as §1
Acetylcholinesterase [14] = target: T4, Acetylcholinesterase; experiment: In vitro inhibitory concentration against purified Acetylcholinesterase of human erythrocytes; value ranges from 5.6-11.9
[15] = target: T1, Amine oxidase [flavin-containing] A; experiment: In vitro inhibitory concentration against Monoamine oxidase A of rat brain homogenates; value ranges from 0.8-1.0; assay type: tissue-based
Acetylcholinesterase [16] = target: T4, Acetylcholinesterase; experiment: In vitro inhibitory concentration against purified Acetylcholinesterase of human erythrocytes; value ranges from 1.7-2.5
[17] = target: T3, Amine oxidase [flavin-containing] B; experiment: In vitro inhibitory concentration against Monoamine oxidase B of rat brain homogenates; value ranges from 0.019-0.021; assay type: tissue-based; method in brief: as §1
[18] = target: T1, Amine oxidase [flavin-containing] A; experiment: In vitro inhibitory concentration against Monoamine oxidase A of rat brain homogenates; value ranges from 0.005-0.010; assay type: tissue-based
[19] = Pseudo-first order rate constant for carbamoylation of ACHE at 400 (uM) concentration; assay type: ADME
Method in brief: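 Pseudo-first-order rate constants kobs measured at 4-5 inhibitor concentrations following Bar-On et al. Apparent bimolecular carbamylation constant ki calculated from these.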

[20] = Bimolecular rate constant for carbamoylation of ACHE; assay type: ADME
Method in brief: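 Human erythrocyte AChE preincubated with inhibitor at 37 °C in 0.1 M phosphate buffer, pH 7.4, under Ellman conditions with 200 µM […]. Pseudo-first-order rate constants (k_obs) for progressive inhibition were obtained at 4-5 inhibitor concentrations. The apparent bimolecular carbamylation constant k_i was calculated from these.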

[21] = Pseudo-first order rate constant for carbamoylation of ACHE at 50 (uM) concentration; assay type: ADME
Method in brief: (§2)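 Human erythrocyte AChE, same Ellman conditions: 200 µM […], 60 min preincubation at 37 °C, 0.1 M phosphate pH 7.4. Progressive inhibition followed at 4-5 inhibitor concentrations. Pseudo-first-order k_obs (min⁻¹) derived per concentration; apparent bimolecular carbamylation constant k_i calculated from these.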

[22] = Pseudo-first order rate constant for carbamoylation of ACHE at 200 (uM) concentration; assay type: ADME; method in brief: as §2
[23] = Pseudo-first order rate constant for carbamoylation of ACHE at 300 (uM) concentration; assay type: ADME; method in brief: as §2
Acetylcholinesterase [24] = target: T4, Acetylcholinesterase; remark: listed apart in the source
Butyrylcholinesterase [25] = target: T2, Butyrylcholinesterase; experiment: In vitro inhibitory concentration against Butyrylcholinesterase of horse serum; value ranges from 1.54-2.83
[26] = Pseudo-first order rate constant for carbamoylation of ACHE at 100 (uM) concentration; assay type: ADME; method in brief: as §2
Butyrylcholinesterase [27] = target: T2, Butyrylcholinesterase
Acetylcholinesterase [28] = target: T4, Acetylcholinesterase; experiment: In vitro inhibitory concentration against purified Acetylcholinesterase of human erythrocytes; value ranges from 9.8-157
[29] = target: T3, Amine oxidase [flavin-containing] B; experiment: In vitro inhibitory concentration against Monoamine oxidase B of rat brain homogenates; value ranges from 1.6-2.9; assay type: tissue-based
[30] = target: T1, Amine oxidase [flavin-containing] A; experiment: In vitro inhibitory concentration against Monoamine oxidase A of rat brain homogenates; value ranges from 1.0-1.8; assay type: tissue-based
Acetylcholinesterase [31] = target: T4, Acetylcholinesterase; experiment: In vitro inhibitory concentration against purified Acetylcholinesterase of human erythrocytes; value ranges from 33.4-148
Acetylcholinesterase [32] = target: T4, Acetylcholinesterase; experiment: In vitro inhibitory concentration against purified Acetylcholinesterase of human erythrocytes; value ranges from 1.27-1.86
Acetylcholinesterase [33] = target: T4, Acetylcholinesterase; experiment: In vitro inhibitory concentration against purified Acetylcholinesterase of human erythrocytes; value ranges from […]-[…]
Acetylcholinesterase [34] = target: T4, Acetylcholinesterase; experiment: In vitro inhibitory concentration against purified Acetylcholinesterase of human erythrocytes; value ranges from 7.33-61.5
[35] = target: T1, Amine oxidase [flavin-containing] A; experiment: In vitro inhibitory concentration against Monoamine oxidase A of rat brain homogenates; assay type: tissue-based

C#CCNC(C)Cc1ccccc1 (centres undefined)
IC50 [1]: 195 µM

C#CCN(C)C(C)Cc1cccc(OC(=O)N(C)CC)c1 (centres undefined)
IC50 (Butyrylcholinesterase [2]): 1.5 µM | IC50 [3]: 0.1 µM | IC50 (Acetylcholinesterase [4]): 234 µM

C#CCNC(C)Cc1cccc(O)c1 (centres undefined)
IC50 [5]: 230 µM | IC50 [6]: 830 µM

CC(c1cccc(OC(=O)N(C)C)c1)N(C)C (centres undefined)
IC50 (Acetylcholinesterase [7]): 0.03 µM

CCN(C)C(=O)Oc1cccc(CCN)c1
IC50 (Acetylcholinesterase [8]): 35.5 µM | IC50 [9]: > 1000 µM | IC50 [10]: 180 µM

CCN(C)C(=O)Oc1cccc(CCNC)c1
IC50 [11]: 20 µM | IC50 [9]: > 1000 µM

CN(C)C(=O)Oc1ccc2c(c1)CC(N)CC2 (centres undefined)
IC50 (Acetylcholinesterase [12]): 3.24 µM

C#CCN(C)[C@H](C)Cc1cccc(OC(=O)N(C)C2CCCCC2)c1
IC50 [13]: 0.22 µM | IC50 (Acetylcholinesterase [14]): 7.9 µM | IC50 [15]: 0.9 µM

C#CCN(C)[C@H](C)Cc1cccc(OC(=O)N(C)CCCCCC)c1
IC50 (Acetylcholinesterase [16]): 2 µM

C#CCN(C)[C@@H]1CCc2ccc(O)cc21
IC50 [17]: 0.02 µM | IC50 [18]: 0.007 µM

C#CCN[C@@H]1CCc2ccc(OC(=O)N(C)CC)cc21.Cl
K obs [19]: 52 min⁻¹ | Bimolecular carbamoylation rate constant (ki) [20]: 1.7 M⁻¹ s⁻¹ | IC50 [9]: > 1000 µM | K obs [21]: 16 min⁻¹ | K obs [22]: 32 min⁻¹ | K obs [23]: 42 min⁻¹ | IC50 (Acetylcholinesterase [24]): 31.8 µM | IC50 (Butyrylcholinesterase [25]): 1.98 µM | K obs [26]: 21 min⁻¹

C#CCN(C)C(C)Cc1cccc(OC(=O)N(C)CCC)c1 (centres undefined)
IC50 (Butyrylcholinesterase [27]): 22.8 µM | IC50 (Acetylcholinesterase [28]): 33.1 µM

C#CCNC1CCc2cccc(O)c21 (centres undefined)
IC50 [29]: 2.1 µM | IC50 [30]: 1.3 µM

CCN(C)C(=O)Oc1ccc2c(c1)CC(N)CC2 (centres undefined)
IC50 (Acetylcholinesterase [31]): 79.6 µM

CN(C)C(=O)Oc1ccc2c(c1)C(N)CCC2 (centres undefined)
IC50 (Acetylcholinesterase [32]): 1.48 µM

CCCNC1CCc2ccc(OC(=O)N(C)CC)cc21 (centres undefined)
IC50 (Acetylcholinesterase [33]): 3.6 µM

C#CCNC1CCc2ccc(OC(=S)N(C)CC)cc21 (centres undefined)
IC50 (Acetylcholinesterase [7]): > 500 µM

CCNC(=O)Oc1ccc2c(c1)C(N)CC2 (centres undefined)
IC50 (Acetylcholinesterase [34]): 17.7 µM

CCCN(C)C(=O)Oc1cccc2c1C(N)CC2 (centres undefined)
IC50 [9]: > 1000 µM | IC50 [35]: 1000 µM

From ChEMBL document CHEMBL1135657, “Novel dual inhibitors of AChE and MAO derived from hydroxy aminoindan and phenethylamine as potential treatment for Alzheimer's disease” (J Med Chem, 2002)
